Assay results published in ChEMBL document CHEMBL5058577, “EUbOPEN Chemogenomics Library 2 (Multiplex)” (2022).

System: Fibroblast
Experiment: Multiplex assay against human fibroblast
Type: toxicity, cell-based
In short: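 Live cells were stained at seeding with Hoechst33342, BioTracker Green Microtubule Cytoskeleton Dye, MitoTracker Red and Annexin V Alexa Fluor 680, then imaged on a CQ1 microscope at 37°C and 5% CO2 after compound addition. CellPathfinder machine-learning gating split cells into Hoechst high-intensity objects or normal cells. Normal cells were split into healthy, pyknosed or fragmented nuclei, and pyknosed cells into mitotic or apoptotic. Tubulin, mitochondrial-mass and membrane-permeability phenotypes are per cents of healthy-nucleus cells.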

[1] = 12 h, 1 µM, compound concentration 1 uM, replicate 1
[2] = 12 h, 1 µM, compound concentration 1 uM, replicate 2
[3] = 12 h, 10 µM, compound concentration 10 uM, replicate 1
[4] = 12 h, 10 µM, compound concentration 10 uM, replicate 2
[5] = 24 h, 1 µM, compound concentration 1 uM, replicate 1
[6] = 24 h, 1 µM, compound concentration 1 uM, replicate 2
[7] = 24 h, 10 µM, compound concentration 10 uM, replicate 1
[8] = 24 h, 10 µM, compound concentration 10 uM, replicate 2
[9] = 48 h, 1 µM, compound concentration 1 uM, replicate 1
[10] = 48 h, 1 µM, compound concentration 1 uM, replicate 2
[11] = 48 h, 10 µM, compound concentration 10 uM, replicate 1
[12] = 48 h, 10 µM, compound concentration 10 uM, replicate 2

With O=C(NCC(=O)N1CC[C@H](N[C@H]2CC[C@@](O)(c3ccc(-c4ncccn4)cn3)CC2)C1)c1cccc(C(F)(F)F)c1 [PF-4136309] as the compound, how does the “Population Apoptotic (%)” value [1] read?
The value was 53%.

And the “Population Fragmented Nuclei (%)” value [1]?
Its value is 13%.

And the “Population Healthy Nuclei (%)” value [1]?
The value was 63%.

And the “Population Hoechst High Intensity Objects (%)” value [1]?
Its value is 2%.

What about the “Population Membrane Permeable-Phenotype (%)” value [1] of the same compound?
The value was 1%.

What about the “Population Mitochondria Different-Phenotype (%)” value [1] of the same compound?
The value was 4%.

And the “Population Mitotic Cells (%)” value [1]?
The value was 46%.

What about the “Population Normal (%)” value [1] of the same compound?
The value was 97%.

And the “Population Pyknosed Nuclei (%)” value [1]?
Its value is 23%.

And the “Population Tubulin-Different-Phenotype (%)” value [1]?
The value was 28%.

And the “Total Cell Count” value [1]?
The value was 142.

And the “Population Apoptotic (%)” value [2]?
Its value is 22%.

What about the “Population Fragmented Nuclei (%)” value [2] of the same compound?
Its value is 25%.

And the “Population Healthy Nuclei (%)” value [2]?
The value was 52%.

And the “Population Hoechst High Intensity Objects (%)” value [2]?
Its value is 5%.

What about the “Population Membrane Permeable-Phenotype (%)” value [2] of the same compound?
Its value is 13%.

And the “Population Mitochondria Different-Phenotype (%)” value [2]?
Its value is 7%.

What about the “Population Mitotic Cells (%)” value [2] of the same compound?
Its value is 77%.

And the “Population Normal (%)” value [2]?
The value was 94%.

And the “Population Pyknosed Nuclei (%)” value [2]?
Its value is 21%.

What about the “Population Tubulin-Different-Phenotype (%)” value [2] of the same compound?
The value was 60%.

What about the “Total Cell Count” value [2] of the same compound?
The value was 152.

What about the “Population Apoptotic (%)” value [3] of the same compound?
Its value is 60%.

And the “Population Fragmented Nuclei (%)” value [3]?
Its value is 18%.

And the “Population Healthy Nuclei (%)” value [3]?
Its value is 69%.

And the “Population Hoechst High Intensity Objects (%)” value [3]?
The value was 2%.

And the “Population Membrane Permeable-Phenotype (%)” value [3]?
Its value is 0%.

And the “Population Mitochondria Different-Phenotype (%)” value [3]?
Its value is 11%.

And the “Population Mitotic Cells (%)” value [3]?
The value was 40%.

And the “Population Normal (%)” value [3]?
Its value is 97%.

What about the “Population Pyknosed Nuclei (%)” value [3] of the same compound?
Its value is 12%.

And the “Population Tubulin-Different-Phenotype (%)” value [3]?
Its value is 46%.

And the “Total Cell Count” value [3]?
Its value is 210.

And the “Population Apoptotic (%)” value [4]?
Its value is 25%.

What about the “Population Fragmented Nuclei (%)” value [4] of the same compound?
Its value is 24%.

What about the “Population Healthy Nuclei (%)” value [4] of the same compound?
Its value is 52%.

And the “Population Hoechst High Intensity Objects (%)” value [4]?
The value was 5%.

What about the “Population Membrane Permeable-Phenotype (%)” value [4] of the same compound?
Its value is 4%.

What about the “Population Mitochondria Different-Phenotype (%)” value [4] of the same compound?
Its value is 6%.

And the “Population Mitotic Cells (%)” value [4]?
The value was 75%.

And the “Population Normal (%)” value [4]?
Its value is 94%.

What about the “Population Pyknosed Nuclei (%)” value [4] of the same compound?
Its value is 23%.

What about the “Population Tubulin-Different-Phenotype (%)” value [4] of the same compound?
The value was 44%.

And the “Total Cell Count” value [4]?
Its value is 128.

And the “Population Apoptotic (%)” value [5]?
Its value is 61%.

What about the “Population Fragmented Nuclei (%)” value [5] of the same compound?
Its value is 14%.

What about the “Population Healthy Nuclei (%)” value [5] of the same compound?
Its value is 60%.

And the “Population Hoechst High Intensity Objects (%)” value [5]?
The value was 2%.

What about the “Population Membrane Permeable-Phenotype (%)” value [5] of the same compound?
Its value is 1%.

And the “Population Mitochondria Different-Phenotype (%)” value [5]?
Its value is 4%.

And the “Population Mitotic Cells (%)” value [5]?
Its value is 38%.

And the “Population Normal (%)” value [5]?
Its value is 97%.

And the “Population Pyknosed Nuclei (%)” value [5]?
The value was 25%.

And the “Population Tubulin-Different-Phenotype (%)” value [5]?
The value was 32%.

And the “Total Cell Count” value [5]?
Its value is 139.

And the “Population Apoptotic (%)” value [6]?
The value was 45%.

And the “Population Fragmented Nuclei (%)” value [6]?
The value was 33%.

And the “Population Healthy Nuclei (%)” value [6]?
Its value is 52%.

What about the “Population Hoechst High Intensity Objects (%)” value [6] of the same compound?
The value was 4%.

And the “Population Membrane Permeable-Phenotype (%)” value [6]?
Its value is 16%.

What about the “Population Mitochondria Different-Phenotype (%)” value [6] of the same compound?
Its value is 1%.

And the “Population Mitotic Cells (%)” value [6]?
The value was 55%.

And the “Population Normal (%)” value [6]?
Its value is 95%.

And the “Population Pyknosed Nuclei (%)” value [6]?
Its value is 14%.

What about the “Population Tubulin-Different-Phenotype (%)” value [6] of the same compound?
The value was 52%.

What about the “Total Cell Count” value [6] of the same compound?
The value was 148.

What about the “Population Apoptotic (%)” value [7] of the same compound?
Its value is 36%.

What about the “Population Fragmented Nuclei (%)” value [7] of the same compound?
The value was 15%.

And the “Population Healthy Nuclei (%)” value [7]?
The value was 72%.

And the “Population Hoechst High Intensity Objects (%)” value [7]?
The value was 3%.

And the “Population Membrane Permeable-Phenotype (%)” value [7]?
Its value is 0%.

What about the “Population Mitochondria Different-Phenotype (%)” value [7] of the same compound?
Its value is 10%.

What about the “Population Mitotic Cells (%)” value [7] of the same compound?
Its value is 63%.

And the “Population Normal (%)” value [7]?
The value was 96%.

What about the “Population Pyknosed Nuclei (%)” value [7] of the same compound?
The value was 11%.

What about the “Population Tubulin-Different-Phenotype (%)” value [7] of the same compound?
The value was 34%.

And the “Total Cell Count” value [7]?
The value was 203.

What about the “Population Apoptotic (%)” value [8] of the same compound?
The value was 30%.

What about the “Population Fragmented Nuclei (%)” value [8] of the same compound?
The value was 29%.

And the “Population Healthy Nuclei (%)” value [8]?
The value was 48%.

What about the “Population Hoechst High Intensity Objects (%)” value [8] of the same compound?
The value was 2%.

And the “Population Membrane Permeable-Phenotype (%)” value [8]?
The value was 6%.

What about the “Population Mitochondria Different-Phenotype (%)” value [8] of the same compound?
Its value is 4%.

And the “Population Mitotic Cells (%)” value [8]?
Its value is 70%.

What about the “Population Normal (%)” value [8] of the same compound?
The value was 97%.

And the “Population Pyknosed Nuclei (%)” value [8]?
Its value is 22%.

And the “Population Tubulin-Different-Phenotype (%)” value [8]?
Its value is 52%.

What about the “Total Cell Count” value [8] of the same compound?
The value was 139.

What about the “Population Apoptotic (%)” value [9] of the same compound?
Its value is 58%.

What about the “Population Fragmented Nuclei (%)” value [9] of the same compound?
The value was 26%.

And the “Population Healthy Nuclei (%)” value [9]?
The value was 49%.

What about the “Population Hoechst High Intensity Objects (%)” value [9] of the same compound?
Its value is 2%.

What about the “Population Membrane Permeable-Phenotype (%)” value [9] of the same compound?
Its value is 2%.

What about the “Population Mitochondria Different-Phenotype (%)” value [9] of the same compound?
The value was 2%.

What about the “Population Mitotic Cells (%)” value [9] of the same compound?
Its value is 41%.

And the “Population Normal (%)” value [9]?
The value was 97%.

And the “Population Pyknosed Nuclei (%)” value [9]?
Its value is 24%.

What about the “Population Tubulin-Different-Phenotype (%)” value [9] of the same compound?
The value was 27%.

What about the “Total Cell Count” value [9] of the same compound?
Its value is 149.

What about the “Population Apoptotic (%)” value [10] of the same compound?
Its value is 50%.

And the “Population Fragmented Nuclei (%)” value [10]?
Its value is 36%.

And the “Population Hoechst High Intensity Objects (%)” value [10]?
Its value is 4%.

What about the “Population Membrane Permeable-Phenotype (%)” value [10] of the same compound?
The value was 7%.

And the “Population Mitochondria Different-Phenotype (%)” value [10]?
Its value is 4%.

And the “Population Mitotic Cells (%)” value [10]?
The value was 50%.

And the “Population Normal (%)” value [10]?
The value was 95%.

What about the “Population Pyknosed Nuclei (%)” value [10] of the same compound?
The value was 13%.

What about the “Population Tubulin-Different-Phenotype (%)” value [10] of the same compound?
Its value is 46%.

What about the “Total Cell Count” value [10] of the same compound?
The value was 137.

What about the “Population Apoptotic (%)” value [11] of the same compound?
Its value is 47%.

And the “Population Fragmented Nuclei (%)” value [11]?
The value was 18%.

What about the “Population Healthy Nuclei (%)” value [11] of the same compound?
Its value is 72%.

And the “Population Hoechst High Intensity Objects (%)” value [11]?
The value was 6%.

What about the “Population Membrane Permeable-Phenotype (%)” value [11] of the same compound?
Its value is 0%.

And the “Population Mitochondria Different-Phenotype (%)” value [11]?
The value was 15%.

And the “Population Mitotic Cells (%)” value [11]?
Its value is 52%.

What about the “Population Normal (%)” value [11] of the same compound?
The value was 93%.

What about the “Population Pyknosed Nuclei (%)” value [11] of the same compound?
The value was 9%.

And the “Population Tubulin-Different-Phenotype (%)” value [11]?
Its value is 47%.

And the “Total Cell Count” value [11]?
The value was 195.

And the “Population Apoptotic (%)” value [12]?
The value was 63%.

And the “Population Fragmented Nuclei (%)” value [12]?
The value was 31%.

What about the “Population Healthy Nuclei (%)” value [12] of the same compound?
Its value is 52%.

And the “Population Membrane Permeable-Phenotype (%)” value [12]?
Its value is 6%.

What about the “Population Mitochondria Different-Phenotype (%)” value [12] of the same compound?
Its value is 6%.

What about the “Population Mitotic Cells (%)” value [12] of the same compound?
Its value is 36%.

What about the “Population Pyknosed Nuclei (%)” value [12] of the same compound?
Its value is 15%.

What about the “Population Tubulin-Different-Phenotype (%)” value [12] of the same compound?
The value was 54%.

What about the “Total Cell Count” value [12] of the same compound?
The value was 129.
